ChEMBL document CHEMBL4354879, “Bioisosteric Discovery of NPA101.3, a Second-Generation RET/VEGFR2 Inhibitor Optimized for Single-Agent Polypharmacology” (J Med Chem, 2020)
Activity calls are given as the source filed them. The rule behind the calls is not given here.

Assays:
[1] = target: Tyrosine-protein kinase Lyn (Homo sapiens) (UniProt P07948); assay: Binding affinity to wild-type human partial length LYN (C219 to Q511 residues) expressed in bacterial expression system at 100 nM by Kinomescan method relative to control
Sequence of Tyrosine-protein kinase Lyn (Homo sapiens) (P07948 2-512 limits assumed): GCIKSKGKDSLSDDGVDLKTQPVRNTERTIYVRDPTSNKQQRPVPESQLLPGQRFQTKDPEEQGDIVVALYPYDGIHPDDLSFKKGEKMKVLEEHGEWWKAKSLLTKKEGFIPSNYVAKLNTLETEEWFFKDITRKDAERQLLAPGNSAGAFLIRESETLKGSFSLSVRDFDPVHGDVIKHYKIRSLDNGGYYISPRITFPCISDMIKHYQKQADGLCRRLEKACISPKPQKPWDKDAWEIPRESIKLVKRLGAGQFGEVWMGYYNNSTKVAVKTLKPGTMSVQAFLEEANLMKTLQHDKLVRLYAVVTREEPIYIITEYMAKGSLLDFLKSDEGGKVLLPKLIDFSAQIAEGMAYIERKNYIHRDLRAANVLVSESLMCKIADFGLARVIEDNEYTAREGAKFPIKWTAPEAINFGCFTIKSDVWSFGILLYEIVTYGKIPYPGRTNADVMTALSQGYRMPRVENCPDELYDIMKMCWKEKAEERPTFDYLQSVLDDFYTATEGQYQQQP

[2] = target: T1, High affinity nerve growth factor receptor (Homo sapiens, UniProt P04629); assay: Binding affinity to wild-type human partial length TRKA (G475 to G790 residues) expressed in mammalian expression system at 100 nM by Kinomescan method relative to control
Target sequence in this assay (P04629 33-796 limits assumed): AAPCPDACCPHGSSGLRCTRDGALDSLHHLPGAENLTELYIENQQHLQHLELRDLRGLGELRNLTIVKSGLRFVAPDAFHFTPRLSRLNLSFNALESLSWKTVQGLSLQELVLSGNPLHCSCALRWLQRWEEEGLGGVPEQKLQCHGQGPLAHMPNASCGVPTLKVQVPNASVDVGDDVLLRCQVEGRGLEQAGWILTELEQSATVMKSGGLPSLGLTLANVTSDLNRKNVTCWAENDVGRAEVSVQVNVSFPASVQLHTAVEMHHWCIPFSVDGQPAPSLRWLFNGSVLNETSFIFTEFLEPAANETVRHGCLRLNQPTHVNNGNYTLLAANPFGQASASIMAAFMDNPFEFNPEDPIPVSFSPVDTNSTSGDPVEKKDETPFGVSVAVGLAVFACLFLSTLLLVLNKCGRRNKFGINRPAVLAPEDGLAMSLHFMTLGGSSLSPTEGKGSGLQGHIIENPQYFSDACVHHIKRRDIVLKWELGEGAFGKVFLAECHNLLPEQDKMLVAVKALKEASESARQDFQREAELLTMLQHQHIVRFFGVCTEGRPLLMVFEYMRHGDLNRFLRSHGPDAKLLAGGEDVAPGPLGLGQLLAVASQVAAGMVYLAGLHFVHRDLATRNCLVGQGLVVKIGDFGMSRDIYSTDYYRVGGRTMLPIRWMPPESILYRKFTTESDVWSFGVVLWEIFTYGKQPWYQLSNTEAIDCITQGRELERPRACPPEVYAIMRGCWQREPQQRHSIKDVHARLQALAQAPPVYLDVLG

[3] = target: T1, High affinity nerve growth factor receptor; assay: Inhibition of recombinant human His-tagged TRKA cytoplasmic domain (441 to 796 residues) expressed in baculovirus expression system using peptide substrate preincubated for 60 mins followed by substrate addition by microfluidic assay
Target sequence in this assay (P04629 whole entry, the tested form may be a part): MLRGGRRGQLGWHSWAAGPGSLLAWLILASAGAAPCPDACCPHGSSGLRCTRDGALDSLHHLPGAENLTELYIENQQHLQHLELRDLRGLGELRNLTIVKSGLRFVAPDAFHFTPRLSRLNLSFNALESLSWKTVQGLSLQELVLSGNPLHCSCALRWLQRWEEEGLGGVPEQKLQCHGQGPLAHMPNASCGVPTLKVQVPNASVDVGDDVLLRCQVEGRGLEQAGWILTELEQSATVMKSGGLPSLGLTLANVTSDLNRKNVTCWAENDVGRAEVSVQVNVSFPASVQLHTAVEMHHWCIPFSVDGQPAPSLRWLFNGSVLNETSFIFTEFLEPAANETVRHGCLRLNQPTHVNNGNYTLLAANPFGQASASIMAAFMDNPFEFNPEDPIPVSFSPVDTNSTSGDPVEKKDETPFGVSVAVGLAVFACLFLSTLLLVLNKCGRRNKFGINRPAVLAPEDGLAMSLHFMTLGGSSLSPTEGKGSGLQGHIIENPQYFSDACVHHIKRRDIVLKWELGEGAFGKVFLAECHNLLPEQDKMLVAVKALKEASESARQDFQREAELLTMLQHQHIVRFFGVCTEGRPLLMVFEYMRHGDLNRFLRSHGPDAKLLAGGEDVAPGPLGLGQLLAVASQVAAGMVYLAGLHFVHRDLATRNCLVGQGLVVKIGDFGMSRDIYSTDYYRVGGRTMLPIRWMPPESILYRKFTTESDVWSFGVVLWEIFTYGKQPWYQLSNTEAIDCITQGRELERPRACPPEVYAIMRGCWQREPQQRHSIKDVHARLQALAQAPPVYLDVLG

[4] = target: T2, SHC-transforming protein 1 (Homo sapiens) (UniProt P29353); assay: Effect on SHC phosphorylation in RET deficient human Nthy-ori 3-1 cells at 1 to 100 nM measured after 2 hrs by western blot analysis
T2 sequence (whole entry): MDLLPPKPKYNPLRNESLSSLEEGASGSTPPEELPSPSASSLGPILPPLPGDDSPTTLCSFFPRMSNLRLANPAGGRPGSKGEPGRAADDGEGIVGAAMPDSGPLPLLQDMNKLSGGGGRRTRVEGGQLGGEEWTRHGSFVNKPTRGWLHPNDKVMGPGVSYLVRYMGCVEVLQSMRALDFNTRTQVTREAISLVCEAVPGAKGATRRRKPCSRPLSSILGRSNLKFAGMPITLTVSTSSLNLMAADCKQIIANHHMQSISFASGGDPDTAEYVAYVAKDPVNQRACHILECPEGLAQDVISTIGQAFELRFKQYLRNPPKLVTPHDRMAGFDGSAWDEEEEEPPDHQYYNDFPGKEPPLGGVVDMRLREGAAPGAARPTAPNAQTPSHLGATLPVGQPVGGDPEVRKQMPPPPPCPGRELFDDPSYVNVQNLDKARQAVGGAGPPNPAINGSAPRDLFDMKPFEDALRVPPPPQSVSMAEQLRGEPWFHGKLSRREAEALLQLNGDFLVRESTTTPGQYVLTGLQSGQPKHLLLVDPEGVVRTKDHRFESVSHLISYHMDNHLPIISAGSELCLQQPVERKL

[5] = tested on: Proto-oncogene tyrosine-protein kinase receptor Ret (Homo sapiens), P07949 [M918T]; assay: Inhibition of RET isoform 9 M918T mutant (unknown origin) expressed in rat Rat1 assessed as reduction in RET phosphorylation at Y905 residue at 1 to 100 nM measured after 2 hrs by Western blot analysis; type: cell-based
Sequence of Proto-oncogene tyrosine-protein kinase receptor Ret (Homo sapiens), P07949 [M918T] (P07949 whole entry M918T, the tested form may be a part, canonical isoform): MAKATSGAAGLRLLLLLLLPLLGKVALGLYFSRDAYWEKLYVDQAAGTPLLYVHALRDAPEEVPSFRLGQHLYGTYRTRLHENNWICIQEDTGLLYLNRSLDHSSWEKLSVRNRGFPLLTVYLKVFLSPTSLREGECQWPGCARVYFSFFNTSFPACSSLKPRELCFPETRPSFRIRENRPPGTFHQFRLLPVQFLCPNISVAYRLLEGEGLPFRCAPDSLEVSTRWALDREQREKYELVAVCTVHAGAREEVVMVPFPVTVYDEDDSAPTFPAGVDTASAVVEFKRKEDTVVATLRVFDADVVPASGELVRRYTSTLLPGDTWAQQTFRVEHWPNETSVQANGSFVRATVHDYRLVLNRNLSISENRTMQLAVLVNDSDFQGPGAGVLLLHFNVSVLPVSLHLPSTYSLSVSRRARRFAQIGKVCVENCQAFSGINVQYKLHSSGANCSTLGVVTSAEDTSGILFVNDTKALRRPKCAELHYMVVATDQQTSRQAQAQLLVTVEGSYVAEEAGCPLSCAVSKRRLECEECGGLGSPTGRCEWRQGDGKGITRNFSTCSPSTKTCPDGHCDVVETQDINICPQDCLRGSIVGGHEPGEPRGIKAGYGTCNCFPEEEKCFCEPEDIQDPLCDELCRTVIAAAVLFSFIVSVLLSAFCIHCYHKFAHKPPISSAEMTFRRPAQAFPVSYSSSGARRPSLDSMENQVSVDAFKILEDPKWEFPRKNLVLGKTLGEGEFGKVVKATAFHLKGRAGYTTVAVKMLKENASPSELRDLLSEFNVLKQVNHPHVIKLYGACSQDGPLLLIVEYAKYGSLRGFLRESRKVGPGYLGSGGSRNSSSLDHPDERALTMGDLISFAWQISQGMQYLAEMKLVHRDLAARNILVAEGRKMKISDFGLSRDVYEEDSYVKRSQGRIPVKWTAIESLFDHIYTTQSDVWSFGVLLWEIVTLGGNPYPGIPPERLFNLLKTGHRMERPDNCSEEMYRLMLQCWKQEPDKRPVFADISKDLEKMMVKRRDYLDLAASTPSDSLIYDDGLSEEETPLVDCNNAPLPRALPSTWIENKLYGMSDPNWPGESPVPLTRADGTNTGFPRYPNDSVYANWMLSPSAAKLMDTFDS
How it was run: (§1)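 Serum-starved RAT1 (RET point mutants) or NIH3T3 (RET rearrangements) cells expressing short RET-9 isoform, treated 2 h; 50 μg total lysate immunoblotted with anti-phospho-Y1062 and anti-phospho-Y905 RET antibodies, normalized to total RET; ECL detection. Compound from 50 mM DMSO stock diluted in growth medium.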

Homo sapiens = species: Homo sapiens; assay: Inhibition of CCDC6/RET isoform 9 (unknown origin) expressed in mouse NIH/3T3 cells assessed as reduction in RET phosphorylation at Y1062 residue at 1 to 100 nM measured after 2 hrs by Western blot analysis; type: cell-based; how it was run: as §1
[6] = target: T3, Coiled-coil domain-containing protein 6/Tyrosine-protein kinase receptor RET (Homo sapiens) (UniProt P07949+Q16204); assay: Inhibition of CCDC6/RET in human LC2/ad cells assessed as reduction in RET phosphorylation at Y1062 residue at 0.3 to 30 nM measured after 2 hrs by Western blot analysis; type: cell-based
T3 sequence (P07949 29-1114 limits assumed): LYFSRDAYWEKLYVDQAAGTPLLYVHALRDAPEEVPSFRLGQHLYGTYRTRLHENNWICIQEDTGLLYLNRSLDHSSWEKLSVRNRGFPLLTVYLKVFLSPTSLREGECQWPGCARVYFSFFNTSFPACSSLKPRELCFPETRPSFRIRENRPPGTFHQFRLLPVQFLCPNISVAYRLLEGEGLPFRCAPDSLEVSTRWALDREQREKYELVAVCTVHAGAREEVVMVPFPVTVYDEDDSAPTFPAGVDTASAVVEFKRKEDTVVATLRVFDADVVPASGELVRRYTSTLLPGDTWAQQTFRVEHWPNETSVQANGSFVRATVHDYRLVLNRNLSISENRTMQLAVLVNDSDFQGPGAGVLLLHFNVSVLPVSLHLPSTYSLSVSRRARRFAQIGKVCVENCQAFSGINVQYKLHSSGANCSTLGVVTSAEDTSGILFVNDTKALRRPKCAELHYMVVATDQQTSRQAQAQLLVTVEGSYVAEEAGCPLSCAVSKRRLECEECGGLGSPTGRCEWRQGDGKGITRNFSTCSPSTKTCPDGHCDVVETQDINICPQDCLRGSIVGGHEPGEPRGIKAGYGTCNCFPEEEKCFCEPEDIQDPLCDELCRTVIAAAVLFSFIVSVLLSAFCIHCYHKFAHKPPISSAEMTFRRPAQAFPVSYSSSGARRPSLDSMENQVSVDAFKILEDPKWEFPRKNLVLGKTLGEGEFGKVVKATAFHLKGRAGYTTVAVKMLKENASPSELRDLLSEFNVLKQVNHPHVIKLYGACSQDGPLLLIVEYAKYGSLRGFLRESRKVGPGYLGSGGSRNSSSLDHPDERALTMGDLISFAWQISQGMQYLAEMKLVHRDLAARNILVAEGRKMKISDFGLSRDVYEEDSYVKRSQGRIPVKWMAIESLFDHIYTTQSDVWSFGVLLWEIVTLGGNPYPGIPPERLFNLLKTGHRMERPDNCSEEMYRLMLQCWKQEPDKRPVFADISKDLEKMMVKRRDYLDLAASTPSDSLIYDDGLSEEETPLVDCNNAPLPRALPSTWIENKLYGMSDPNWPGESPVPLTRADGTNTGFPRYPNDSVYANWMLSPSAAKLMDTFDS
T3 sequence (Q16204 2-474 partner limits assumed): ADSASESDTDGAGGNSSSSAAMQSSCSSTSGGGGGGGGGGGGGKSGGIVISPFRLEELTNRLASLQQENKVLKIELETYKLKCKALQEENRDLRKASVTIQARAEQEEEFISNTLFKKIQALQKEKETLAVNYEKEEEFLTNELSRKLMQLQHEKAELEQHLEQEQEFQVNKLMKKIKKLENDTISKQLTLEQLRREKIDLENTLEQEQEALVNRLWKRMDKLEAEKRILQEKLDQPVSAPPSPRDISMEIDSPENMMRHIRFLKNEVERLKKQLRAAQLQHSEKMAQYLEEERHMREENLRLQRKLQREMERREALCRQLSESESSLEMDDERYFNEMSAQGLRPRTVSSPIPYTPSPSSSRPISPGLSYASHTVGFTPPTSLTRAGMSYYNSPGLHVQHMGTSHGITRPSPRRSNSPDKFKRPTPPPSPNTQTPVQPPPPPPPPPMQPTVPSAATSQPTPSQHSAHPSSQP

[7] = tested on: Proto-oncogene tyrosine-protein kinase receptor Ret (Homo sapiens), P07949 [M918T]; assay: Inhibition of Ret isoform 9 M918T mutant in human MZ-CRC-1 cells assessed as reduction in SHC phosphorylation at 0.3 to 30 nM measured after 2 hrs by Western blot analysis; type: cell-based
[8] = target: T3, Coiled-coil domain-containing protein 6/Tyrosine-protein kinase receptor RET (Homo sapiens); assay: Inhibition of CCDC6/RET in human LC2/ad cells assessed as reduction in SHC phosphorylation at 0.3 to 30 nM measured after 2 hrs by Western blot analysis; type: cell-based
BCPAP = assay: Effect on MAPK phosphorylation in RET deficient human BCPAP cells at 1 to 100 nM measured after 2 hrs by western blot analysis; type: cell-based
[9] = Inhibition of NCOA4/RET […] (unknown origin) expressed in mouse BAF3 cells assessed as reduction in cell proliferation supplemented with fresh medium containing compound for every 2 to 3 days and measured daily; type: cell-based
[10] = tested on: Proto-oncogene tyrosine-protein kinase receptor Ret (Homo sapiens), P07949 [M918T]; assay: Inhibition of RET […] M918T mutant (unknown origin) expressed in mouse BAF3 cells assessed as reduction in RET phosphorylation at Y905 residue at 0.3 to 30 nM measured after 2 hrs by Western blot analysis; type: cell-based
How it was run: (§2)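 Ba/F3 cells stably expressing long-isoform RET-51 mutants (electroporation), cultured in RPMI/10% FCS without IL-3; RET phosphorylation read by Western blot with anti-phospho-Y905 and anti-phospho-Y1062 antibodies, ECL detection.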

BaF3 = assay: Inhibition of NCOA4/RET […] (unknown origin) expressed in mouse BAF3 cells assessed as reduction in RET phosphorylation at Y905 residue at 0.3 to 30 nM measured after 2 hrs by Western blot analysis; type: cell-based; conditions: Homo sapiens; how it was run: as §2
PC-9 = assay: Cytotoxicity against RET deficient human PC9 cells supplemented with fresh medium containing compound for every 2 to 3 days measured during compound dosing; type: functional, cell-based
How it was run: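 Human RET-negative lines were seeded in six-well plates at 10000 cells/well, in 5% FCS (Nthy-ori-3-1) or 10% FCS (BCPAP, 8505-C, CALU-1, A549, PC-9). Drug or vehicle was added the day after plating, with medium changed every 2–3 days. Cells were counted every 2–3 days. IC50 was fitted from the last day of the growth curves.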

Mus musculus [11] = assay: In vivo inhibition of VEGFR2 in BALB/c nu/nu mouse implanted with mouse NIH/3T3 cells harboring RET isoform 9 C634R mutant assessed as reduction in VEGFR2 phosphorylation at 3 mg/kg, po administered once daily via gavage for 3 days measured 3 hrs post-last dose by Western blot analysis; type: functional, organism-based
[12] = Toxicity in BALB/c nu/nu mouse assessed as change in glucose level at 10 mg/kg, po administered daily for 7 days; type: organism-based; conditions: in vivo, 168 h
[13] = Toxicity in BALB/c nu/nu mouse assessed as change in alanine transaminase level at 10 mg/kg, po administered daily for 7 days; type: organism-based; conditions: in vivo, 168 h
How it was run: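 Mice dosed orally with 10 mg/kg/day for 7 days; standard blood markers of organ damage measured.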

[14] = Toxicity in BALB/c nu/nu mouse assessed as change in calcium level at 10 mg/kg, po administered daily for 7 days; type: organism-based; conditions: in vivo, 168 h
Mus musculus [15] = assay: In vivo inhibition of RET isoform 9 C634Y mutant transfected in mouse NIH/3T3 cells implanted BALB/c nu/nu mouse assessed as reduction in SHC phosphorylation at 3 mg/kg, po administered once daily via gavage for 2 days measured 3 hrs post-last dose by Western blot analysis
Mus musculus [16] = assay: In vivo inhibition of RET isoform 9 C634Y mutant transfected in mouse NIH/3T3 cells implanted BALB/c nu/nu mouse assessed as reduction in MAPK phosphorylation at 3 mg/kg, po administered once daily via gavage for 2 days measured 3 hrs post-last dose by Western blot analysis

- Activity [1]: > 90%
- Activity [2]: > 90%
- IC50 [3]: 32 nM
- Activity [4]: inactive
- inhibition [5]: Active
- inhibition [6]: Active
- inhibition [7]: Active
- inhibition [8]: Active
- inhibition [10]: Active
Compound: CC(C)(C)c1cc(NC(=O)Cc2ccc(-n3cnc4cc(-c5ccc(S(C)(=O)=O)cc5)ccc43)cc2)no1
- inhibition (Homo sapiens): Active
- Activity (BCPAP): inactive
- IC50 [9]: 3.1 nM
- inhibition (BaF3): Active
- IC50 (PC-9): > 100 nM
- inhibition (Mus musculus [11]): Active
- Activity [12]: Non-Toxic
- Activity [13]: Non-Toxic
- Activity [14]: Non-Toxic
- inhibition (Mus musculus [15]): Active
- inhibition (Mus musculus [16]): Active
